1 compound from ChEMBL document CHEMBL4020824, “Discovery of Potent and Orally Bioavailable Dihydropyrazole GPR40 Agonists” (J Med Chem, 2018) can be followed below.

Calls of active or inactive are those of the source.

The target of series [1] is Voltage-gated inwardly rectifying potassium channel KCNH2 (Homo sapiens, UniProt Q12809). As to the kind of experiment: Inhibition of human ERG (unknown origin) at <10 uM.
Series [2] is described as follows: Stability in rat liver microsomes assessed as parent compound remaining at 1 to 3 uM incubated for 20 mins in presence NADPH measured up to 90 mins by LC/MS/MS analysis. Format: ADME, microsome. Conditions: liver microsomes, read-out: Stability. A digest of the protocol:
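Human or rat liver microsomal incubations. The read-outs were % parent remaining, % D-ring dealkylation metabolites, % GSH adducts, and half-life (min). The metabolites followed were CYP450-mediated oxidative de-alkylation products (phenols) and GSH conjugates.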

Series [3] relates to Mus musculus. As to the kind of experiment: Antidiabetic activity in C57BL/6J mouse assessed as increase in active GLP-1 levels at 3 mg/kg, po administered 1 hr prior to glucose challenge measured after 120 mins in presence of DPP4 inhibitor BMS-538305 during OGTT assay by ELISA. Format: functional, organism-based.
Series [4] can be described thus: Tmax in Sprague-Dawley rat at 3 mg/kg, po administered as single dose measured up to 24 hrs post dose by LC-MS/MS analysis. The class given is ADME, organism-based. Conditions: in vivo.
Series [5] concerns Mus musculus. As to the kind of experiment: Antidiabetic activity in C57BL/6J mouse assessed as increase in plasma insulin levels at 3 mg/kg, po administered 1 hr prior to glucose challenge measured after 120 mins during OGTT by ELISA. Format: functional, organism-based.
The nature of series [6]: Half life in cynomolgus monkey at 0.5 mg/kg, iv administered as single dose measured up to 24 hrs post dose by LC-MS/MS analysis. The class given is ADME, organism-based, Macaca fascicularis. Conditions: in vivo.
Series [7] deals with Mus musculus. As to the kind of experiment: Antidiabetic activity in C57BL/6J mouse assessed as glucose lowering effect at 0.1 mg/kg, po administered 1 hr prior to glucose challenge measured after 120 mins by IPGTT. The class given is functional, organism-based.
The species named for another series is Homo sapiens. The series is described as follows: Inhibition of FFAR (unknown origin) at <10 uM. The procedure, abridged:
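Part of a proprietary selectivity counterscreen panel covering GPCRs (including the related free fatty acid receptors), nuclear hormone receptors, transporters, ion channels and hERG. Activity was scored against a 10 µM threshold.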

Series [8] is described as follows: Oral bioavailability in Beagle dog at 1 mg/kg administered via gavage as single dose measured up to 24 hrs post dose by LC-MS/MS analysis. The class given is ADME, organism-based, Canis lupus familiaris. Conditions: in vivo.
The nature of series [9]: Half life in Sprague-Dawley rat at 1 mg/kg, iv administered as single dose measured up to 24 hrs post dose by LC-MS/MS analysis. Format: ADME, organism-based. Conditions: in vivo.
The subject of series [10] is Mus musculus. The series is described as follows: Antidiabetic activity in po dosed C57BL/6J mouse assessed as reduction of plasma glucose excursion administered 1 hr prior to glucose challenge measured after 120 mins by IPGTT. The class given is functional, organism-based.

Chain of Voltage-gated inwardly rectifying potassium channel KCNH2 (Q12809 whole entry): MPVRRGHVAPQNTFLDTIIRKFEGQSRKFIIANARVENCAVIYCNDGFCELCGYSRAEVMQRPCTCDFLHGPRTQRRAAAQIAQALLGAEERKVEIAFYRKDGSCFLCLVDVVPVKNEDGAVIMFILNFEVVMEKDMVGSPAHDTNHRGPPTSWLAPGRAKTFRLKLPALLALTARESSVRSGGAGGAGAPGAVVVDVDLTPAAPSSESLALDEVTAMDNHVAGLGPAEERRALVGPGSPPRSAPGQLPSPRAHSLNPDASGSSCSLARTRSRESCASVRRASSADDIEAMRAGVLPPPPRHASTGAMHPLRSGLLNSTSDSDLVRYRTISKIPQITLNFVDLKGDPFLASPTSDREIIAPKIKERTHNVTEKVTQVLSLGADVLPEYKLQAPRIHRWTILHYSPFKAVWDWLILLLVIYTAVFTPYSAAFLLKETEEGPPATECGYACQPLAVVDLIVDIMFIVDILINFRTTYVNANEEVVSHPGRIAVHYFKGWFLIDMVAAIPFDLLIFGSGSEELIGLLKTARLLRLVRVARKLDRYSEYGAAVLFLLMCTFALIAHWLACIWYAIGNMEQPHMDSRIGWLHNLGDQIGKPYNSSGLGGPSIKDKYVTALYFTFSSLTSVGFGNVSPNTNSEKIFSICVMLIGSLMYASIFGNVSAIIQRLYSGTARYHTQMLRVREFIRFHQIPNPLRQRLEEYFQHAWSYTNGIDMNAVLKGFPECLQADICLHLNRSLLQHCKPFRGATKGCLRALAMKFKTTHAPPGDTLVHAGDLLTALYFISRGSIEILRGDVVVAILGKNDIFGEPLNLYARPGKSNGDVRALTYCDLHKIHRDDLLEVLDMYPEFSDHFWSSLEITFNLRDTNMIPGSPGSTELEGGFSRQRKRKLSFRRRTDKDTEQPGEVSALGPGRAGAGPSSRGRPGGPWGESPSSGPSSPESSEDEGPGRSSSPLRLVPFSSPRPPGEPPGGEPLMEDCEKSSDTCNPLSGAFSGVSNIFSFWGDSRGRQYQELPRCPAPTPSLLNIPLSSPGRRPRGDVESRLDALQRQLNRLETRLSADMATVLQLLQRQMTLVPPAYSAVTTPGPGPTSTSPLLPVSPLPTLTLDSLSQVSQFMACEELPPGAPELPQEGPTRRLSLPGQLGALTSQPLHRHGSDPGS

Regarding `COc1cc(N2CC[C@@H](Oc3ccc(N4N=C(C(F)(F)F)[C@@H](C)[C@@H]4CC(=O)O)cc3)[C@H](C)C2)c(Cl)cn1`, the “inhibition (INH)” value in series [1] is “Not Active”. For the same compound, in series [2], the remaining at 20 min, up to 3 µM came to 75%. Also, the result in the series on Mus musculus [3], with Mus musculus [5] and with Mus musculus [7] was Active. For the same compound, in series [4], the Tmax is 1.3 h. The half-life is 13 h in [6] and 4 h in series [9]. Further, the inhibition result in the series filed under Homo sapiens is “inactive”. In addition, in series [8], the bioavailability amounted to 62%. For the same compound, in the series on Mus musculus [10], the Activity entry was “Dose-dependent effect”.
